Source: ChEMBL document CHEMBL1152445, “Modulation of multidrug resistance protein 1 (MRP1/ABCC1)-mediated multidrug resistance by bivalent apigenin homodimers and their derivatives” (J Med Chem, 2009)
Activity calls are given as the source filed them. No cut-off for these calls is given here.

Columns and labels:
[1] = Cytotoxicity against human 2008/MRP1 cells after 5 days by MTS assay; format: cell-based; details: 2008/MRP1, 120 h
[2] = Cytotoxicity against human 2008/P cells after 5 days by MTS assay; format: cell-based; details: 120 h
[3] = Cytotoxicity against human 2008/MRP1 cells at 0.5 uM by MTS assay; format: cell-based; details: 2008/mrp1, 0.5 µM
[4] = Cytotoxicity against human 2008/P cells at 0.5 uM after 5 days by MTS assay; format: cell-based; details: 120 h
Homo sapiens = species: Homo sapiens; experiment: Increase in doxorubicin accumulation in doxorubicin-co-incubated human 2008/P cells at 3 uM after 120 mins by spectrofluorimetry; format: functional
Method in brief: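 5 × 10^5 cells of the parental ovarian line incubated 120 min at 37 °C with 20 μM doxorubicin plus 3 μM modulator, 0.3% DMSO as vehicle control. Cells washed twice with cold PBS pH 7.4 and lysed in 0.75 M HCl/0.2% Triton X-100 in isopropanol, then 20 min at 37 °C. Supernatant fluorescence read at ex 460/em 610 nm. Duplicate, three repeats, mean ± SEM.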

[5] = molecular target: T1, Multidrug resistance-associated protein 1 (Homo sapiens, UniProt P33527); experiment: Reversal of MRP1-mediated doxorubicin resistance in human 2008/MRP1 cells assessed as ratio of doxorubicin IC50 to doxorubicin IC50 in presence of compound at 0.5 uM; format: cell-based; details: 2008/mrp1, 0.5 µM
T1 sequence (P33527 whole entry): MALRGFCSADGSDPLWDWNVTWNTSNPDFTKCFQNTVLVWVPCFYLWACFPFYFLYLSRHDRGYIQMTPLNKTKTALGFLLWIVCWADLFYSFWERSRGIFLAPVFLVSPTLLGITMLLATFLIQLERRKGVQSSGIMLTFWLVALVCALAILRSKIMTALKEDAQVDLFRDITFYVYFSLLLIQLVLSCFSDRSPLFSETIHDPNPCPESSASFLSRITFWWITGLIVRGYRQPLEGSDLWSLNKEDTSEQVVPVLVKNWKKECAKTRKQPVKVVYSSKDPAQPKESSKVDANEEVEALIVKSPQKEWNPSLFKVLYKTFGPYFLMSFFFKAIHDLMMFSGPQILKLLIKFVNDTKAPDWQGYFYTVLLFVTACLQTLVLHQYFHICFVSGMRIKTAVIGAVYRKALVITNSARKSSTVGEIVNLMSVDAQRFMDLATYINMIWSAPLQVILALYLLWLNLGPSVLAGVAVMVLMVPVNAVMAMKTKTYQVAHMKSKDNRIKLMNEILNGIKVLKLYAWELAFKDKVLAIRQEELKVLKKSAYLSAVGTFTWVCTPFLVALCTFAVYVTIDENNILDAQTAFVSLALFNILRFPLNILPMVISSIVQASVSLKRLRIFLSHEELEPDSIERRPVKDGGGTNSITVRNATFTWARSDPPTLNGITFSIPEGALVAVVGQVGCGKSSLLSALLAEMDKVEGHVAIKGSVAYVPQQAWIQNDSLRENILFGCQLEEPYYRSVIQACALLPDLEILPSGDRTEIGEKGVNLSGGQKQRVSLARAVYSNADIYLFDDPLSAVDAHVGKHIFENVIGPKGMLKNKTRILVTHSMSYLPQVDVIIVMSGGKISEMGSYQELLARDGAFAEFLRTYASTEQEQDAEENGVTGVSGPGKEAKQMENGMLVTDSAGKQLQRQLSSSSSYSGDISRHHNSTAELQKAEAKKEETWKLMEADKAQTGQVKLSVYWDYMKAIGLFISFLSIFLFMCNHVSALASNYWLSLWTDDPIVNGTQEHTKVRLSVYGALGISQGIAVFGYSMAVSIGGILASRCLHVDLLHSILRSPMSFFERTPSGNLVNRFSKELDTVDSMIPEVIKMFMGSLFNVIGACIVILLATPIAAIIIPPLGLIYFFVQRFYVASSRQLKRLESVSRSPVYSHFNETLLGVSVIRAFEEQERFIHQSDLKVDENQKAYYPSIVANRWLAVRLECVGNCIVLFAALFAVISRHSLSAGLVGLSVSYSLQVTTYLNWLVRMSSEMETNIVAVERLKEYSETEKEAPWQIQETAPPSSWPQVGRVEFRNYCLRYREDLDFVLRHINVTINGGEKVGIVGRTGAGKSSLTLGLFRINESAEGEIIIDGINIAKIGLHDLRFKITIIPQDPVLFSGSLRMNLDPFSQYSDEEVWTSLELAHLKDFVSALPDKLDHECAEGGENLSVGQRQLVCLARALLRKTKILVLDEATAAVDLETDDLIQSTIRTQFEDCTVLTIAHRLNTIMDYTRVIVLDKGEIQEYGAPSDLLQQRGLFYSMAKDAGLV

Mus musculus = experiment: Potentiation of vincristine-efficacy in nude mouse model assessed as regression of tumor volume at 8 mg/kg in presence of 0.5 mg/kg vincristine; format: functional
[6] = molecular target: ATP-binding cassette sub-family C member 2 (Homo sapiens, UniProt Q92887); experiment: Inhibition of MRP2
Chain of ATP-binding cassette sub-family C member 2 (Q92887 whole entry): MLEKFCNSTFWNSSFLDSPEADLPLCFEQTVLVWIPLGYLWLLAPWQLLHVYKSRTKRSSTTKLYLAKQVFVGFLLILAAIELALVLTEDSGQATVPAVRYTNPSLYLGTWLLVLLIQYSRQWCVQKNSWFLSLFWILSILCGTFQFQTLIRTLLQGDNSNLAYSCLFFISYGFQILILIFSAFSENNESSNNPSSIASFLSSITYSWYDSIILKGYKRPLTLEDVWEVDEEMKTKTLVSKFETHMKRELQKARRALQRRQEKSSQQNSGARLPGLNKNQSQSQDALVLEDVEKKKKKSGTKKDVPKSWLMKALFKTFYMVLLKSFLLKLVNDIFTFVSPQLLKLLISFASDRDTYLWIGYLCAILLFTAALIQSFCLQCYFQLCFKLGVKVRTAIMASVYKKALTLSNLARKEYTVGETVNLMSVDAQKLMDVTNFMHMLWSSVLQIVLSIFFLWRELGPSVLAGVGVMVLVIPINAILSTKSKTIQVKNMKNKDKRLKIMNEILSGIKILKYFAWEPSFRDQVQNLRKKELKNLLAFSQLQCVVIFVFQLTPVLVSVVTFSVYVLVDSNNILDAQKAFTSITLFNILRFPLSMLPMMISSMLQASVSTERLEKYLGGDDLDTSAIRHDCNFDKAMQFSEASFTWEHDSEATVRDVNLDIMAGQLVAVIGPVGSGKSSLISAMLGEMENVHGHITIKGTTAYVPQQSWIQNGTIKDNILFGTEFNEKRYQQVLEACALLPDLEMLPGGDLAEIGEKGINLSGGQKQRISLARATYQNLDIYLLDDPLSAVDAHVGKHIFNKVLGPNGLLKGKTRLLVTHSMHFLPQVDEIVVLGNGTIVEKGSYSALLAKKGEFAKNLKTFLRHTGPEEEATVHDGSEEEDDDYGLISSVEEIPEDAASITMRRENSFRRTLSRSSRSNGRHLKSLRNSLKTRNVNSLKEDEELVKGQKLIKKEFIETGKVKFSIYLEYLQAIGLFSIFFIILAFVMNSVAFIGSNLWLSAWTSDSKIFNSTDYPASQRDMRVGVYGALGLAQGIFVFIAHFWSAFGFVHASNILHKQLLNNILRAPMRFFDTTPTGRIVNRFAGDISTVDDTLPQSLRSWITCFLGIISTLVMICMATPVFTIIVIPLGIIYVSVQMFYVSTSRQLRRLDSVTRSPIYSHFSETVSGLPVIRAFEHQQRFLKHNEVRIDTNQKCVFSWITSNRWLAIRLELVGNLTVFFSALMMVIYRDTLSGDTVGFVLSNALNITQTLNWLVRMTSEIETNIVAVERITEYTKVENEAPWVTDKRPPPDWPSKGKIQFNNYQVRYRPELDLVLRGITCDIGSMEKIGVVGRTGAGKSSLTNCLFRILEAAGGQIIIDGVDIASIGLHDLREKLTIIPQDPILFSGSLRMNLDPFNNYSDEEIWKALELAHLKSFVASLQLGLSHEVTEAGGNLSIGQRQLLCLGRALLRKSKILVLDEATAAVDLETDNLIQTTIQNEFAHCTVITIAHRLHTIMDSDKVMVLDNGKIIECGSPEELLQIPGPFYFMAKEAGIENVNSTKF

[7] = Anticancer activity against human 2008/P cells after 5 days by MTS assay; format: functional, cell-based; details: 120 h
[8] = Anticancer activity against human 2008/MRP1 cells after 5 days by MTS assay; format: functional, cell-based; details: 2008/MRP1, 120 h
[9] = Selectivity ratio of IC50 for human 2008/MRP1 cells to IC50 for human 2008/P cells; format: functional
Method in brief: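 Ratio of doxorubicin or etoposide IC50 in the MRP1 transfectant to IC50 in the parental line. Both IC50 values come from the 5-day MTS proliferation assay without modulator.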

[10] = molecular target: T1, Multidrug resistance-associated protein 1; experiment: Reversal of MRP1-mediated doxorubicin resistance in doxorubicin co-incubated human 2008/MRP1 cells assessed as effect on doxorubicin accumulation at […] after 120 mins by spectrofluorimetry; format: cell-based; details: 2008/mrp1, 2 h
[11] = molecular target: T1, Multidrug resistance-associated protein 1; experiment: Reversal of MRP1-mediated doxorubicin resistance in doxorubicin co-incubated human 2008/MRP1 cells assessed as increase in doxorubicin accumulation at 3 uM after 120 mins by spectrofluorimetry relative to control; format: cell-based; details: 2008/mrp1, 2 h

Row | Compound | IC50 [1] [µM] | IC50 [2] [µM] | Activity [3] | Activity [4] | further results
1 | O=c1cc(-c2ccc(OCCOCCOCCOCCOc3ccc(-c4cc(=O)c5c(O)cc(O)cc5o4)cc3)cc2)oc2cc(O)cc(O)c12 | > 100 | > 100 | – | – | –
2 | CCc1ccc2oc(-c3ccc(OCCOCCOCCOCCOCCOCCOc4ccc(-c5cc(=O)c6cc(CC)ccc6o5)cc4)cc3)cc(=O)c2c1 | 76.2 | > 96 | Non-toxic | Non-toxic | –
3 | O=c1cc(-c2ccc(OCCOCCOCCOCCOc3ccc(-c4cc(=O)c5ccccc5o4)cc3)cc2)oc2ccccc12 | > 93 | > 100 | – | – | –
4 | O=c1cc(-c2ccc(OCCOCCOCCOCCOCCOCCOCCOc3ccc(-c4cc(=O)c5ccccc5o4)cc3)cc2)oc2ccccc12 | – | – | Non-toxic | Non-toxic | –
5 | Cc1ccc2oc(-c3ccc(OCCOCCOCCOCCOCCOCCOc4ccc(-c5cc(=O)c6cc(C)ccc6o5)cc4)cc3)cc(=O)c2c1 | > 100 | > 100 | Non-toxic | Non-toxic | –
6 | CCc1ccc2oc(-c3ccc(OCCOCCOCCOCCOCCOc4ccc(-c5cc(=O)c6cc(CC)ccc6o5)cc4)cc3)cc(=O)c2c1 | 46.1 | 62.6 | Non-toxic | Non-toxic | –
7 | O=c1cc(-c2ccc(OCCOCCOCCOCCOCCOCCOCCOCCOCCOc3ccc(-c4cc(=O)c5ccccc5o4)cc3)cc2)oc2ccccc12 | – | – | Non-toxic | Non-toxic | –
8 | O=c1cc(-c2ccc(OCCOCCOCCOCCOCCOc3ccc(-c4cc(=O)c5ccc(F)cc5o4)cc3)cc2)oc2cc(F)ccc12 | 8.9 | 17.5 | Non-toxic | Non-toxic | –
9 | CN(C)C(=O)CCSC(SCCC(=O)O)c1cccc(/C=C/c2ccc3ccc(Cl)cc3n2)c1 (centres undefined) | – | – | – | – | Activity (Homo sapiens): inactive
10 | O=c1cc(-c2ccc(OCCOCCOCCOCCOCCOCCOCCOCCOCCOCCOCCOCCOCCOc3ccc(-c4cc(=O)c5ccccc5o4)cc3)cc2)oc2ccccc12 | – | – | Non-toxic | Non-toxic | –
11 | COc1ccc(CCN(C)CCCC(C#N)(c2ccc(OC)c(OC)c2)C(C)C)cc1OC (centres undefined) | – | – | – | – | Activity (Homo sapiens): inactive
12 | Cc1ccc2c(=O)cc(-c3ccc(OCCOCCOCCOCCOc4ccc(-c5cc(=O)c6ccc(C)cc6o5)cc4)cc3)oc2c1 | > 100 | > 100 | Non-toxic | Non-toxic | –
13 | Cc1ccc2oc(-c3ccc(OCCOCCOCCOCCOc4ccc(-c5cc(=O)c6cc(C)ccc6o5)cc4)cc3)cc(=O)c2c1 | > 77 | > 100 | Non-toxic | Non-toxic | –
14 | O=c1cc(-c2ccc(OCCOCCOCCOc3ccc(-c4cc(=O)c5c(O)cc(O)cc5o4)cc3)cc2)oc2cc(O)cc(O)c12 | > 100 | > 100 | – | – | –
15 | O=c1cc(-c2ccc(OCCOCCOCCOCCOCCOCCOCCOCCOc3ccc(-c4cc(=O)c5ccccc5o4)cc3)cc2)oc2ccccc12 | – | – | Non-toxic | Non-toxic | –
16 | Cc1c(-c2ccc(OCCOCCOCCOCCOCCOCCOc3ccc(-c4oc5ccccc5c(=O)c4C)cc3)cc2)oc2ccccc2c1=O | – | – | Non-toxic | Non-toxic | –
17 | O=c1cc(-c2ccc(OCCOCCOCCOCCOCCOCCOCCOc3ccc(-c4cc(=O)c5c(O)cc(O)cc5o4)cc3)cc2)oc2cc(O)cc(O)c12 | – | – | – | – | Activity [5]: 1.5
18 | Cc1onc2c1c(=O)n([C@H]1CCC[C@@H](CNC(=O)c3ccccc3)C1)c1cccc(Cl)c21 | – | – | – | – | Activity (Mus musculus): 63%
19 | Cc1ccc2c(=O)cc(-c3ccc(OCCOCCOCCOCCOCCOCCOc4ccc(-c5cc(=O)c6ccc(C)cc6o5)cc4)cc3)oc2c1 | 10.2 | 6.1 | Non-toxic | Non-toxic | –
20 | Cc1ccc2oc(-c3ccc(OCCOCCOCCOCCOCCOc4ccc(-c5cc(=O)c6cc(C)ccc6o5)cc4)cc3)cc(=O)c2c1 | > 100 | > 100 | Non-toxic | Non-toxic | Activity (Homo sapiens): Active
21 | Cc1ccc2c(=O)cc(-c3ccc(OCCOCCOCCOCCOCCOc4ccc(-c5cc(=O)c6ccc(C)cc6o5)cc4)cc3)oc2c1 | 53.3 | 60.6 | Non-toxic | Non-toxic | –
22 | O=c1cc(-c2ccc(OCCOCCOCCOCCOCCOCCOc3ccc(-c4cc(=O)c5ccccc5o4)cc3)cc2)oc2ccccc12 | 2.8 | 3.7 | Non-toxic | Non-toxic | Activity [5]: 7.8
23 | O=c1cc(-c2ccc(OCCOCCOCCOCCOCCOCCOc3ccc(-c4cc(=O)c5ccc(F)cc5o4)cc3)cc2)oc2cc(F)ccc12 | 5.2 | 4.4 | Non-toxic | Non-toxic | –
24 | O=c1c(O)c(-c2cc(O)c(O)c(O)c2)oc2cc(O)cc(O)c12 [MYRICETIN] | – | – | – | – | IC50 [6]: 22 µM
25 | COc1cccc2c1C(=O)c1c(O)c3c(c(O)c1C2=O)C[C@@](O)(C(=O)CO)C[C@@H]3O[C@H]1C[C@H](N)[C@H](O)[C@H](C)O1 [DOXORUBICIN] | – | – | – | – | IC50 [7]: 0.063 µM; IC50 [8]: 0.577 µM; Ratio IC50 [9]: 9.2
26 | Cc1c(-c2ccc(OCCOCCOCCOCCOCCOc3ccc(-c4oc5ccccc5c(=O)c4C)cc3)cc2)oc2ccccc2c1=O | – | – | Non-toxic | Non-toxic | –
27 | CCc1ccc2oc(-c3ccc(OCCOCCOCCOCCOc4ccc(-c5cc(=O)c6cc(CC)ccc6o5)cc4)cc3)cc(=O)c2c1 | 69.5 | 77.7 | Non-toxic | Non-toxic | –
28 | CCCN(CCC)S(=O)(=O)c1ccc(C(=O)O)cc1 [PROBENECID] | – | – | – | – | Activity (Homo sapiens): inactive; Activity [10]: Not Active; Activity [11]: Not Active
